The source made the active and inactive calls.
What was measured:
Conditions in all cases: C57Bl/6
Mus musculus [1] = assay: Antiinflammatory activity against trinitrobenzenesulfonic acid-induced colitis in human PXR expressing transgenic C57/BL6 mouse assessed as increase in TGF-beta1 protein level in colon at 10 mg/kg, po qd after 5 days
Mus musculus [2] = assay: Antiinflammatory activity against trinitrobenzenesulfonic acid-induced colitis in human PXR expressing transgenic C57/BL6 mouse assessed as decrease in weight loss at 10 mg/kg, po qd administered 3 days before TNBS challenge measured after 7 days; type: functional, organism-based; design: dose 10 mg/kg
Method in brief: (§1)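 Clinical read-outs in hPXR mice with TNBS colitis (0.5 mg/mouse intrarectally in 50% ethanol after a 16 h fast). Oral dosing at 10 mg/kg once daily (DMSO diluted in 1% methylcellulose) started 3 days before TNBS. Diarrhea was scored and body weight recorded, weight expressed as delta percentage versus the day before TNBS; sacrifice was 4 days after TNBS. n = 6–7.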

Mus musculus [3] = assay: Antiinflammatory activity against trinitrobenzenesulfonic acid-induced colitis in human PXR expressing transgenic C57/BL6 mouse assessed as decrease in appearance of submucosal edema in colon at 10 mg/kg, po qd administered 3 days before TNBS challenge measured after 7 days by haematoxylin/eosin staining; type: functional, organism-based; design: dose 10 mg/kg
Method in brief: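 TNBS colitis in male hPXR mice (human PXR on mouse PXR-null background). After a 16 h fast and light ketamine/xylazine i.p. anesthesia, mice received TNBS 0.5 mg/mouse in 50% ethanol intrarectally by catheter. Dosing was 10 mg/kg orally once daily, dissolved in DMSO and diluted in 1% methylcellulose, starting 3 days before TNBS. Colons were taken 4 days after TNBS and stained with H&E. n = 6–7.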

Mus musculus [4] = assay: Antiinflammatory activity against trinitrobenzenesulfonic acid-induced colitis in human PXR expressing transgenic C57/BL6 mouse assessed as decrease in microscopic colon damage at 10 mg/kg, po qd administered 3 days before TNBS challenge measured after 7 days; type: functional, organism-based; design: dose 10 mg/kg
Method in brief: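 Microscopic colon damage in the prophylactic TNBS model in hPXR mice: oral 10 mg/kg daily, in DMSO/1% methylcellulose, from 3 days before intrarectal TNBS (0.5 mg/mouse in 50% ethanol). Colons were collected at day 4 post-TNBS, formalin-fixed, paraffin-embedded and H&E-stained, then graded blind on a 0–4 scale (leukocyte infiltration, vascular density, wall thickening, goblet cell loss). n = 6–7.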

Mus musculus [5] = assay: Antiinflammatory activity against trinitrobenzenesulfonic acid-induced colitis in human PXR expressing transgenic C57/BL6 mouse assessed as decrease in occurrence of diarrhea at 10 mg/kg, po qd administered 3 days before TNBS challenge measured after 7 days; type: functional, organism-based; design: dose 10 mg/kg
Method in brief: as §1

Mus musculus [6] = assay: Antiinflammatory activity against trinitrobenzenesulfonic acid-induced colitis in human PXR expressing transgenic C57/BL6 mouse assessed as decrease in INF-gamma protein level in colon at 10 mg/kg, po qd after 5 days; type: functional, organism-based; design: dose 10 mg/kg
Mus musculus [7] = assay: Antiinflammatory activity against trinitrobenzenesulfonic acid-induced colitis in human PXR expressing transgenic C57/BL6 mouse assessed as increase in TGF-beta1 protein level in colon at 10 mg/kg, ip qd after 5 days
Mus musculus [8] = assay: Antiinflammatory activity against trinitrobenzenesulfonic acid-induced colitis in human PXR expressing transgenic C57/BL6 mouse assessed as decrease in edema of colon at 10 mg/kg, ip administered on day 1 after TNBS challenge measured after 5 days; type: functional, organism-based; design: dose 10 mg/kg
Method in brief: (§2)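 Therapeutic protocol in male hPXR mice. Colitis was induced with intrarectal TNBS 0.5 mg/mouse in 50% ethanol after a 16 h fast and light ketamine/xylazine anaesthesia. Drug at 10 mg/kg was given once daily from day 1 after TNBS. Mice were sacrificed 5 days after TNBS; n = 4–6 per group.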

Mus musculus [9] = assay: Antiinflammatory activity against trinitrobenzenesulfonic acid-induced colitis in human PXR expressing transgenic C57/BL6 mouse assessed as decrease in weight loss at 10 mg/kg, ip qd administered 3 days before TNBS challenge measured after 7 days; type: functional, organism-based; design: dose 10 mg/kg
Method in brief: (§3)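 Male hPXR mice (human PXR on mouse PXR-null background). Fasted 16 h and lightly anaesthetised with ketamine/xylazine, then given TNBS 0.5 mg/mouse in 50% ethanol intrarectally in 150 μL. Drug was dissolved in DMSO, diluted in 1% methylcellulose and given i.p. once daily for 3 days before TNBS. Vehicle controls received methylcellulose. Mice were sacrificed 4 days after TNBS; n = 6–7 per group.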

Mus musculus [10] = assay: Antiinflammatory activity against trinitrobenzenesulfonic acid-induced colitis in human PXR expressing transgenic C57/BL6 mouse assessed as decrease in leukocyte infiltration in colon at 10 mg/kg, ip administered on day 1 after TNBS challenge measured after 5 days by microscopically; type: functional, organism-based; design: dose 10 mg/kg
Method in brief: as §2

Mus musculus [11] = assay: Antiinflammatory activity against trinitrobenzenesulfonic acid-induced colitis in human PXR expressing transgenic C57/BL6 mouse assessed as decrease in colonic myeloperoxidase activity at 10 mg/kg, ip qd after 5 days using trimethylbenzidine as substrate by spectrophotometry; type: functional, organism-based; design: dose 10 mg/kg
Method in brief: as §3

Mus musculus [12] = assay: Antiinflammatory activity against trinitrobenzenesulfonic acid-induced colitis in human PXR expressing transgenic C57/BL6 mouse assessed as decrease in thickness of colon at 10 mg/kg, ip qd administered 3 days before TNBS challenge measured after 7 days; type: functional, organism-based; design: dose 10 mg/kg
Method in brief: as §3

Mus musculus [13] = assay: Antiinflammatory activity against trinitrobenzenesulfonic acid-induced colitis in human PXR expressing transgenic C57/BL6 mouse assessed as decrease in microscopic colon damage at 10 mg/kg, ip qd administered 3 days before TNBS challenge measured after 7 days; type: functional, organism-based; design: dose 10 mg/kg
Method in brief: as §3

Mus musculus [14] = assay: Antiinflammatory activity against trinitrobenzenesulfonic acid-induced colitis in human PXR expressing transgenic C57/BL6 mouse assessed as decrease in presence of indurations in colon at 10 mg/kg, ip qd administered 3 days before TNBS challenge measured after 7 days; type: functional, organism-based; design: dose 10 mg/kg
Method in brief: as §3

Mus musculus [15] = assay: Antiinflammatory activity against trinitrobenzenesulfonic acid-induced colitis in human PXR expressing transgenic C57/BL6 mouse assessed as induction of CYP3A11 mRNA expression in colon at 10 mg/kg, ip qd after 5 days by quantitative RT-PCR; type: functional, organism-based; design: dose 10 mg/kg
Method in brief: as §3

Mus musculus [16] = assay: Antiinflammatory activity against trinitrobenzenesulfonic acid-induced colitis in human PXR expressing transgenic C57/BL6 mouse assessed as decrease in appearance of epithelial erosions in colon at 10 mg/kg, ip qd administered 3 days before TNBS challenge measured after 7 days by haematoxylin/eosin staining; type: functional, organism-based; design: dose 10 mg/kg
Method in brief: as §3

Mus musculus [17] = assay: Antiinflammatory activity against trinitrobenzenesulfonic acid-induced colitis in human PXR expressing transgenic C57/BL6 mouse assessed as decrease in TNF-alpha protein level in colon at 10 mg/kg, ip qd after 5 days by ELISA; type: functional, organism-based; design: dose 10 mg/kg
Method in brief: as §3

Mus musculus [18] = assay: Antiinflammatory activity against trinitrobenzenesulfonic acid-induced colitis in human PXR expressing transgenic C57/BL6 mouse assessed as increase in IL-10 protein level in colon at 10 mg/kg, ip qd after 5 days by ELISA; type: functional, organism-based; design: dose 10 mg/kg
Method in brief: as §3

Mus musculus [19] = assay: Antiinflammatory activity against trinitrobenzenesulfonic acid-induced colitis in human PXR expressing transgenic C57/BL6 mouse assessed as decrease in thickness of colon at 10 mg/kg, ip administered on day 1 after TNBS challenge measured after 5 days; type: functional, organism-based; design: dose 10 mg/kg
Method in brief: as §2

Mus musculus [20] = assay: Antiinflammatory activity against trinitrobenzenesulfonic acid-induced colitis in human PXR expressing transgenic C57/BL6 mouse assessed as decrease in colonic myeloperoxidase level at 10 mg/kg, ip administered on day 1 after TNBS challenge measured after 5 days; type: functional, organism-based; design: dose 10 mg/kg
Method in brief: as §2

Measured: Activity

CO[C@H]1/C=C/O[C@@]2(C)Oc3c(C)c(O)c4c(O)c(c5c(nc6cc(C)ccn65)c4c3C2=O)NC(=O)/C(C)=C\C=C\[C@H](C)[C@H](O)[C@@H](C)[C@@H](O)[C@@H](C)[C@H](OC(C)=O)[C@@H]1C [RIFAXIMIN]
active: Mus musculus [1] | Mus musculus [2] | Mus musculus [3] | Mus musculus [4] | Mus musculus [5] | Mus musculus [6]

C[C@H](CCCOS(=O)(=O)O)[C@H]1CC[C@H]2[C@@H]3CC[C@H]4C[C@H](OS(=O)(=O)O)[C@@H](OS(=O)(=O)O)C[C@]4(C)[C@H]3CC[C@]12C [SOLOMONSTEROL A]
not listed: Mus musculus [1] | Mus musculus [2] | Mus musculus [3] | Mus musculus [4] | Mus musculus [5] | Mus musculus [6]
active: all other assays above

Source: ChEMBL document CHEMBL1799920, “Total synthesis and pharmacological characterization of solomonsterol A, a potent marine pregnane-X-receptor agonist endowed with anti-inflammatory activity” (J Med Chem, 2011)
